From ChEMBL document CHEMBL3797186, “Single Residue Substitutions That Confer Voltage-Gated Sodium Ion Channel Subtype Selectivity in the NaV1.7 Inhibitory Peptide GpTx-1” (J Med Chem, 2016)
Positions of bridges follow the written chain, without caps; N, C: chain ends. Residues, ends and D or L forms follow the SMILES beside them.

How the values were obtained:
[1] = biological target: Sodium channel protein type 9 subunit alpha (Homo sapiens, UniProt Q15858); assay: Inhibition of human Nav1.7 expressed in HEK293 cells assessed as inward peak current by ion-works quattro patch clamp electrophysiology method; assay type: cell-based
[2] = biological target: Sodium channel protein type 5 subunit alpha (Homo sapiens, UniProt Q14524); assay: Inhibition of human Nav1.5 expressed in HEK293 cells assessed as inward peak current by ion-works quattro patch clamp electrophysiology method; assay type: cell-based
Procedure, shortened: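 Stable HEK293 line expressing human NaV1.5, recorded by population patch clamp on the IonWorks Quattro.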

Sequence of Sodium channel protein type 5 subunit alpha (Q14524 whole entry): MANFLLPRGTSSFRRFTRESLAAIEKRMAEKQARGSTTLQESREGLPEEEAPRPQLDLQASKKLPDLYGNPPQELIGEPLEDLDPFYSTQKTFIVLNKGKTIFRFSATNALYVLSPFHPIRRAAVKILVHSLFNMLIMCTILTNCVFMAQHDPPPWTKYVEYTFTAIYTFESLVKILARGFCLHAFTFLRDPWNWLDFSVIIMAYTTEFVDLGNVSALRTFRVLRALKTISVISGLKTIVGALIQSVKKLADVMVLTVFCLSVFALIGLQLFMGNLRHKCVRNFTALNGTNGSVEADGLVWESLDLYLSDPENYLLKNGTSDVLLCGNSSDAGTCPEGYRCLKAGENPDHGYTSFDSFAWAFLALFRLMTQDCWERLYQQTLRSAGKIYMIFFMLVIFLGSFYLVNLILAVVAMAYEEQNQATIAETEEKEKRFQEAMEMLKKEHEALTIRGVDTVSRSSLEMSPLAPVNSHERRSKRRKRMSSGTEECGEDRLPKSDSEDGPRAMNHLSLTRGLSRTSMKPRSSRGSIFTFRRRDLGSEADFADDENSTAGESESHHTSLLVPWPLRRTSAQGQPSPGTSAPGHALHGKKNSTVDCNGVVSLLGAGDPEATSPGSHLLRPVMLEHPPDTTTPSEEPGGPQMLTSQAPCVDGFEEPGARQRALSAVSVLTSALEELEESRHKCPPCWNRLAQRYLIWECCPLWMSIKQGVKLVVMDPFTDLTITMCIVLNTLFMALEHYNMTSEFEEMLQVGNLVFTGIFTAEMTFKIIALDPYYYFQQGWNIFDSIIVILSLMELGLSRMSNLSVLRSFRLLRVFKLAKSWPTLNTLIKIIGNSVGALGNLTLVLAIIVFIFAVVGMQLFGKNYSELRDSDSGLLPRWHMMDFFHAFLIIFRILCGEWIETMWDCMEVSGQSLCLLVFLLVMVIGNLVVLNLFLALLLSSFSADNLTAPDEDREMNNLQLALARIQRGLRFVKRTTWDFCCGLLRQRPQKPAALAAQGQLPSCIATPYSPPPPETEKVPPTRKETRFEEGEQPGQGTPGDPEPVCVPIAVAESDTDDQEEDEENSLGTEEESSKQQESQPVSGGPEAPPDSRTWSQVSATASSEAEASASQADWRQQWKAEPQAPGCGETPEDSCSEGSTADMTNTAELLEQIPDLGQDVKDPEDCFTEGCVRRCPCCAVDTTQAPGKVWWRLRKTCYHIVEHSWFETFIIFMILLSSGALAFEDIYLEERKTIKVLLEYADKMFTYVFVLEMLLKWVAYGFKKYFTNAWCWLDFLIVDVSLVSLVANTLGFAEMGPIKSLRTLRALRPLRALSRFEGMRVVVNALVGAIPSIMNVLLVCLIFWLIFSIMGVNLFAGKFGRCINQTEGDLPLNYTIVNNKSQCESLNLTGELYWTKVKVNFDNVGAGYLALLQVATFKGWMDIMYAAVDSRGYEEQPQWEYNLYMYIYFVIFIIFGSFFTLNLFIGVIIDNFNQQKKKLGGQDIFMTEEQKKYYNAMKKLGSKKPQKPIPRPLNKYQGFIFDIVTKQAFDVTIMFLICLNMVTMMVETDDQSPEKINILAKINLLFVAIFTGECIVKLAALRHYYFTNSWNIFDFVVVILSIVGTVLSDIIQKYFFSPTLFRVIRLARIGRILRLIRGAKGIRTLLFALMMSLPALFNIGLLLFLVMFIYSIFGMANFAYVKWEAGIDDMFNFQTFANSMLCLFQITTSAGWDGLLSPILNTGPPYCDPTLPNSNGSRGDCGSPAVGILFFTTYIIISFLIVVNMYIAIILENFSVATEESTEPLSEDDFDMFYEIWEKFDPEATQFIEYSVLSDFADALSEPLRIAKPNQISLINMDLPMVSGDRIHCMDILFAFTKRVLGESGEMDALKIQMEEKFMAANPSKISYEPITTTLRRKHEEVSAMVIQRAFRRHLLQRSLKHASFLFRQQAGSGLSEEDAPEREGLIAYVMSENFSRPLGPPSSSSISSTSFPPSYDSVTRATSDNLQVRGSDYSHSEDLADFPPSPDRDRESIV
Sequence of Sodium channel protein type 9 subunit alpha (Q15858 whole entry): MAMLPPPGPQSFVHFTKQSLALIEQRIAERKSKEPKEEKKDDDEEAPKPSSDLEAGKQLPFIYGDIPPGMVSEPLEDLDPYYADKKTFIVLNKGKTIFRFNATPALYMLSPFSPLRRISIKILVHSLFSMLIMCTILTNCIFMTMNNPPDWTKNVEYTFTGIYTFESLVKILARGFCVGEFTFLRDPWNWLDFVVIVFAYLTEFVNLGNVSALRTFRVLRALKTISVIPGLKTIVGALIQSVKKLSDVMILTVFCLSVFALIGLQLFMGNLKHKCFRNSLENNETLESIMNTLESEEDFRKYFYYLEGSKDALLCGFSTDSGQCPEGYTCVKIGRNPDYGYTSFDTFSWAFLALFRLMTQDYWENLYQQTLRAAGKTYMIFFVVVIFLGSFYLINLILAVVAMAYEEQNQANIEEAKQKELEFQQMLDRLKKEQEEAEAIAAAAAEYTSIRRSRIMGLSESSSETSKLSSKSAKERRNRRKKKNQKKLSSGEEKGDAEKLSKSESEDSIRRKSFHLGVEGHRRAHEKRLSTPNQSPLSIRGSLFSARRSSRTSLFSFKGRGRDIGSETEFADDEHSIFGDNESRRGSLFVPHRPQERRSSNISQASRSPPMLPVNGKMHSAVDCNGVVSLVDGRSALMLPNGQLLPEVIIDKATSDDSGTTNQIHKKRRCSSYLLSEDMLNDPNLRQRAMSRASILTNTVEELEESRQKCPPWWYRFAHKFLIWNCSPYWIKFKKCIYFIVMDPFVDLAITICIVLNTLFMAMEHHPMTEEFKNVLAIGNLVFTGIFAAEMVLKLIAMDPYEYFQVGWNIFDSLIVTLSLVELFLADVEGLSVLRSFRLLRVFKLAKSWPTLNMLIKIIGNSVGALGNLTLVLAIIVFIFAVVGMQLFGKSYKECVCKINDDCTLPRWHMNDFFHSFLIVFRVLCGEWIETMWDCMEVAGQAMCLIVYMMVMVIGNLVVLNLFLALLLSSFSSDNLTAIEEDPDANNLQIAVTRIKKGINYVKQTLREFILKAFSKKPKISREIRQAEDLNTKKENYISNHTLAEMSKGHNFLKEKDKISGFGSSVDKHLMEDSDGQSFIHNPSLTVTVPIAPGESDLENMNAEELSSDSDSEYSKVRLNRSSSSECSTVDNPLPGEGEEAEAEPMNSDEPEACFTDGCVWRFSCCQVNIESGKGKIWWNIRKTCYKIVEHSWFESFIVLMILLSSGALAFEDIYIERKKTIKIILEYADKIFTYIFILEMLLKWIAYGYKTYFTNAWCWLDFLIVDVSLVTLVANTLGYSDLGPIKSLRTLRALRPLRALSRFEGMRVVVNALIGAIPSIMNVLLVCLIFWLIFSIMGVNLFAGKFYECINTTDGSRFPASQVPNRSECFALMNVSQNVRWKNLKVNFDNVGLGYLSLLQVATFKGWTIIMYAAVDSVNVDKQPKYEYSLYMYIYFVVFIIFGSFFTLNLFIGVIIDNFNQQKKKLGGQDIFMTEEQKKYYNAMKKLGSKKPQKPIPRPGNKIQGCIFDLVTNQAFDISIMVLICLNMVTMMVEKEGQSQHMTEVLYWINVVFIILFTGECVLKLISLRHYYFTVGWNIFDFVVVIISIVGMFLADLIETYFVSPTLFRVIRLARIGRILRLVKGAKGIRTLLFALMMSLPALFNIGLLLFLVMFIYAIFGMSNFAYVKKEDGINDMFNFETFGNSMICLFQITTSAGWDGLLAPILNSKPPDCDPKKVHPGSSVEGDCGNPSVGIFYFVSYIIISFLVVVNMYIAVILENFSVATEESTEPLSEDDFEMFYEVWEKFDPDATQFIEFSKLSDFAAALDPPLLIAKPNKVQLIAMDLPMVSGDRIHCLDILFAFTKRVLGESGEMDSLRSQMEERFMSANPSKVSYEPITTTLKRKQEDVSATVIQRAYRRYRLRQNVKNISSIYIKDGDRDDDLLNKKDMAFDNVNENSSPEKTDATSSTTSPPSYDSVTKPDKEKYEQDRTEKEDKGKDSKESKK

CC[C@H](C)[C@@H]1NC(=O)[C@@H]2CSSC[C@@H]3NC(=O)[C@H](C(C)C)NC(=O)[C@H](CC(C)C)NC(=O)[C@H](CC(N)=O)NC(=O)[C@@H]4CCCN4C(=O)[C@H](CCCNC(=N)N)NC(=O)[C@H](CSSC[C@H](NC(=O)[C@@H](N)CC(=O)O)C(=O)N[C@@H](CC(C)C)C(=O)NCC(=O)N[C@@H](Cc4ccccc4)C(=O)N[C@@H](CCSC)C(=O)N[C@@H](CCCNC(=N)N)C(=O)N[C@@H](CCCCN)C(=O)N2)NC(=O)[C@H](CSSC[C@@H](C(=O)N[C@@H](CCCCN)C(=O)N[C@@H](Cc2ccc(O)cc2)C(=O)N[C@H](C(=O)N[C@@H](Cc2ccccc2)C(N)=O)C(C)C)NC(=O)[C@H](Cc2c[nH]c4ccccc24)NC(=O)[C@H](CCCCN)NC(=O)[C@H](Cc2c[nH]cn2)NC(=O)[C@H]([C@@H](C)O)NC(=O)[C@H](CCC(=O)O)NC(=O)[C@H](CO)NC3=O)NC(=O)[C@H](CCCCN)NC(=O)[C@H](CC(=O)O)NC(=O)[C@H](CC(N)=O)NC(=O)[C@H](CC(=O)O)NC(=O)[C@@H]2CCCN2C1=O (H-DCLGFMRKCIPDNDKCCRPNLVCSETHKWCKYVF-NH2; disulfide 2-17, 9-23, 16-30)
IC50 [1]: 0.72 µM
IC50 [2]: > 5 µM

CC[C@H](C)[C@@H]1NC(=O)[C@@H]2CSSC[C@@H]3NC(=O)[C@H](C(C)C)NC(=O)[C@H](CC(C)C)NC(=O)[C@H](CC(N)=O)NC(=O)[C@@H]4CCCN4C(=O)[C@H](CCCNC(=N)N)NC(=O)[C@H](CSSC[C@H](NC(=O)[C@@H](N)CC(=O)O)C(=O)N[C@@H](CC(C)C)C(=O)NCC(=O)N[C@@H](Cc4ccccc4)C(=O)N[C@@H](CCSC)C(=O)N[C@@H](CCCNC(=N)N)C(=O)N[C@@H](CCCCN)C(=O)N2)NC(=O)[C@H](CSSC[C@@H](C(=O)N[C@@H](CCCCN)C(=O)N[C@@H](Cc2ccc(O)cc2)C(=O)N[C@H](C(=O)N[C@@H](Cc2ccccc2)C(N)=O)C(C)C)NC(=O)[C@H](Cc2c[nH]c4ccccc24)NC(=O)[C@H](CCCCN)NC(=O)[C@H](Cc2cnc[nH]2)NC(=O)[C@H]([C@@H](C)O)NC(=O)[C@H](CCCNC(=N)N)NC(=O)[C@H](CCC(=O)O)NC3=O)NC(=O)[C@H](CCCCN)NC(=O)[C@H](CC(=O)O)NC(=O)[C@H](CC(N)=O)NC(=O)[C@H](CC(=O)O)NC(=O)[C@@H]2CCCN2C1=O (H-DCLGFMRKCIPDNDKCCRPNLVCERTHKWCKYVF-NH2; disulfide 2-17, 9-23, 16-30)
IC50 [1]: > 5 µM
IC50 [2]: > 5 µM

CC[C@@H](C)[C@H]1NC(=O)[C@H]2CSSC[C@@H]3NC(=O)[C@@H](C(C)C)NC(=O)[C@H](CC(C)C)NC(=O)[C@H](CC(N)=O)NC(=O)[C@@H]4CCCN4C(=O)[C@H](CCCNC(=N)N)NC(=O)[C@H](CSSC[C@@H](NC(=O)[C@@H](N)CC(=O)O)C(=O)N[C@H](C)C(=O)NCC(=O)N[C@@H](Cc4ccccc4)C(=O)N[C@H](CCSC)C(=O)N[C@@H](CCCNC(=N)N)C(=O)N[C@@H](CCCCN)C(=O)N2)NC(=O)[C@@H](CSSC[C@@H](C(=O)N[C@@H](CCCCN)C(=O)N[C@@H](Cc2ccc(O)cc2)C(=O)N[C@H](C(=O)N[C@@H](Cc2ccccc2)C(N)=O)C(C)C)NC(=O)[C@@H](Cc2c[nH]c4ccccc24)NC(=O)[C@H](CCCCN)NC(=O)[C@H](Cc2cnc[nH]2)NC(=O)[C@@H]([C@H](C)O)NC(=O)[C@@H](CCCNC(=N)N)NC(=O)[C@H](CO)NC3=O)NC(=O)[C@@H](CCCCN)NC(=O)[C@H](CC(=O)O)NC(=O)[C@@H](CC(N)=O)NC(=O)[C@H](CC(=O)O)NC(=O)[C@@H]2CCCN2C1=O
IC50 [1]: 0.43 µM
IC50 [2]: > 5 µM

CC[C@H](C)[C@@H]1NC(=O)[C@@H]2CSSC[C@@H]3NC(=O)[C@H](C(C)C)NC(=O)[C@H](CC(C)C)NC(=O)[C@H](CC(N)=O)NC(=O)[C@@H]4CCCN4C(=O)[C@H](CCCNC(=N)N)NC(=O)[C@H](CSSC[C@H](NC(=O)[C@@H](N)CC(=O)O)C(=O)N[C@@H](CC(C)C)C(=O)NCC(=O)N[C@@H](Cc4ccccc4)C(=O)N[C@@H](CCSC)C(=O)N[C@@H](CCCNC(=N)N)C(=O)N[C@@H](CCCCN)C(=O)N2)NC(=O)[C@H](CSSC[C@@H](C(=O)N[C@@H](CCCCN)C(=O)N[C@@H](CCC(=O)O)C(=O)N[C@H](C(=O)N[C@@H](Cc2ccccc2)C(N)=O)C(C)C)NC(=O)[C@H](Cc2c[nH]c4ccccc24)NC(=O)[C@H](CCCCN)NC(=O)[C@H](Cc2cnc[nH]2)NC(=O)[C@H]([C@@H](C)O)NC(=O)[C@H](CCCNC(=N)N)NC(=O)[C@H](CO)NC3=O)NC(=O)[C@H](CCCCN)NC(=O)[C@H](CC(=O)O)NC(=O)[C@H](CC(N)=O)NC(=O)[C@H](CC(=O)O)NC(=O)[C@@H]2CCCN2C1=O (H-DCLGFMRKCIPDNDKCCRPNLVCSRTHKWCKEVF-NH2; disulfide 2-17, 9-23, 16-30)
IC50 [1]: > 5 µM
IC50 [2]: > 5 µM

CC[C@H](C)[C@@H]1NC(=O)[C@H]2CSSC[C@H]3NC(=O)[C@H](C(C)C)NC(=O)[C@H](CC(C)C)NC(=O)[C@H](CC(N)=O)NC(=O)[C@@H]4CCCN4C(=O)[C@H](CCCNC(=N)N)NC(=O)[C@H](CSSC[C@H](NC(=O)[C@@H](N)CC(=O)O)C(=O)N[C@@H](CC(C)C)C(=O)NCC(=O)N[C@@H](Cc4ccccc4)C(=O)N[C@@H](CCSC)C(=O)N[C@@H](CCCNC(=N)N)C(=O)N[C@@H](CCCCN)C(=O)N2)NC(=O)[C@@H](CSSC[C@@H](C(=O)N[C@@H](CCCCN)C(=O)N[C@@H](Cc2ccc(O)cc2)C(=O)N[C@H](C(=O)N[C@@H](Cc2ccccc2)C(N)=O)C(C)C)NC(=O)[C@H](Cc2c[nH]c4ccccc24)NC(=O)[C@H](C)NC(=O)[C@H](Cc2cnc[nH]2)NC(=O)[C@H]([C@@H](C)O)NC(=O)[C@H](CCCNC(=N)N)NC(=O)[C@H](CO)NC3=O)NC(=O)[C@H](CCCCN)NC(=O)[C@H](CC(=O)O)NC(=O)[C@H](CC(N)=O)NC(=O)[C@H](CC(=O)O)NC(=O)[C@@H]2CCCN2C1=O
IC50 [1]: 0.47 µM
IC50 [2]: > 5 µM

CC[C@H](C)[C@@H]1NC(=O)[C@@H]2CSSC[C@@H]3NC(=O)[C@H](C(C)C)NC(=O)[C@H](CC(C)C)NC(=O)[C@H](CC(N)=O)NC(=O)[C@@H]4CCCN4C(=O)[C@H](CCCNC(=N)N)NC(=O)[C@H](CSSC[C@H](NC(=O)[C@@H](N)CC(=O)O)C(=O)N[C@@H](CC(C)C)C(=O)NCC(=O)N[C@@H](Cc4ccccc4)C(=O)N[C@@H](CCSC)C(=O)N[C@@H](CCCNC(=N)N)C(=O)N[C@@H](CCCCN)C(=O)N2)NC(=O)[C@H](CSSC[C@@H](C(=O)N[C@@H](CCCCN)C(=O)N[C@@H](Cc2ccc(O)cc2)C(=O)N[C@H](C(=O)N[C@@H](Cc2ccccc2)C(N)=O)C(C)C)NC(=O)[C@H](CCCCN)NC(=O)[C@H](CCCCN)NC(=O)[C@H](Cc2cnc[nH]2)NC(=O)[C@H]([C@@H](C)O)NC(=O)[C@H](CCCNC(=N)N)NC(=O)[C@H](CO)NC3=O)NC(=O)[C@H](CCCCN)NC(=O)[C@H](CC(=O)O)NC(=O)[C@H](CC(N)=O)NC(=O)[C@H](CC(=O)O)NC(=O)[C@@H]2CCCN2C1=O (H-DCLGFMRKCIPDNDKCCRPNLVCSRTHKKCKYVF-NH2; disulfide 2-17, 9-23, 16-30)
IC50 [1]: > 5 µM
IC50 [2]: > 5 µM
